The nature of data set [1]: folding enthalpy; higher = less favourable; fluorescence melt of hairpins on a sequencing array, two-state fit. As to conditions: sodium 0.088 M. A digest of the protocol:
(§1)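 To match UV melts, fitted temperatures were raised by 9.35 °C. These fits were bootstrapped two-state models that gave melting temperature and folding enthalpy, combined by inverse variance over four replicates. The input was normalised Cy3 fluorescence of library hairpins with annealed Cy3 and quencher oligos on a sequenced MiSeq flow cell, imaged in 50 mM Na-HEPES pH 8.0, 25 mM NaCl in 2.5 °C steps up to 60 °C.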

Data set [2] in a line: melting temperature; fluorescence melt of hairpins on a sequencing array, two-state fit, raised by 9.35 °C to match UV melts. As to conditions: sodium 0.088 M. A digest of the protocol:
as §1

Take GTGAGGGGAAACCTTCGC (.((.((....)).)).): the folding enthalpy in data set [1] is -21.5 kcal/mol. The Tm in data set [2] was found to be 33.6 °C.
On the same counts, the results for GGCCCGCCGAAAGGCGCC (((..(((....)))))) are -7.51 kcal/mol and 38 °C.
As for GCAGCTCGAAAGAGGTGC (((.(((....))).))), the folding enthalpy in data set [1] was -29.4 kcal/mol. For the same sequence, the Tm in data set [2] was 67.5 °C.
For GACGCGCCGAAAGGCGTC (((..(((....)))))), in that order: -6.51 kcal/mol and 37.7 °C.
For GGCCTTGGAAACAAGACC ((.((((....)))).)), the folding enthalpy in data set [1] was -29.1 kcal/mol. Further, the Tm in data set [2] is 44.7 °C.
Regarding GCCCAGCGAAAGCAAGGC (((..((....))..))), the folding enthalpy in data set [1] is -18.5 kcal/mol. Besides, the Tm in data set [2] is 56.9 °C.
For GATCCATCTTGGATC ((((((...)))))), in that order: -35.2 kcal/mol and 51.6 °C.
For GATCATTCACATGATC ((((((....)))))), in that order: -39.8 kcal/mol and 46.6 °C.
On the same counts, the results for GAGGGCGAAAGCCCCCTC ((((((....)))..))) are -7.33 kcal/mol and 42.7 °C.
On to GTGGTAGGAAACTATCGC (.(.(((....))).).), for which the folding enthalpy in data set [1] is -18.1 kcal/mol. Besides, the Tm in data set [2] is 31.1 °C.
As to GATCATCAGAATGATC ((((((....)))))), the folding enthalpy in data set [1] is -22.6 kcal/mol. Besides, in data set [2], the Tm worked out at 46.9 °C.
On to GAGCGCGAAAGCGTACTC ((((((....)))..))), for which, in data set [1], the folding enthalpy is -12.1 kcal/mol. The Tm in data set [2] was found to be 44.4 °C.
As for GGCATGGGAAACTGTGCC ((((..(....)..)))), the folding enthalpy in data set [1] is -29.8 kcal/mol. The Tm in data set [2] turned out to be 48.2 °C.
For GACTGCGGAAACGTGGTC (((..((....))..))), in that order: -32.8 kcal/mol and 46.5 °C.
On the same counts, the results for CGAATGCGGAAACGCTCG (((..(((....)))))) are -15.3 kcal/mol and 37.2 °C.
For GTTTCCGAAAGGAGTAAC ((((((....)))..))), in that order: -12.6 kcal/mol and 28.8 °C.
As for GCGCCAGGAAACCGGCAC (.(((.(....).))).), in data set [1], the folding enthalpy was -16.6 kcal/mol. The Tm in data set [2] was found to be 37.4 °C.
For CGGTACGGAAACGTGCCG (((.(((....))).))), in that order: -37.5 kcal/mol and 59.8 °C.
On the same counts, the results for GAAGCGGCGAAAGCCTTC (((..(((....)))))) are -10.2 kcal/mol and 28.5 °C.
On the same counts, the results for GGATACGAAAGTATATCC ((((((....)))..))) are -18.3 kcal/mol and 34.5 °C.
As for GATGACGGAAACGTTATC (((.(((....))).))), the folding enthalpy in data set [1] was -29.6 kcal/mol. Further, the Tm in data set [2] was 46.2 °C.
With GGACTTGGAAACGAGTCC (((((.(....).))))), the folding enthalpy in data set [1] was -39.4 kcal/mol. Besides, the Tm in data set [2] was 52.4 °C.
On the same counts, the results for GATCAGCAACCTGATC ((((((....)))))) are -33 kcal/mol and 46.2 °C.
Take GTCCGTGGAAACACGGGC (.(((((....))))).): the folding enthalpy in data set [1] was -24.1 kcal/mol. Further, the Tm in data set [2] was determined as 63.8 °C.
For GCGTTTCGAAAGAACCGC (((.(((....))).))), in that order: -39.8 kcal/mol and 52.4 °C.
Take GCGACAGGAAACTATCGC ((((.((....)).)))): the folding enthalpy in data set [1] was -31.9 kcal/mol. For the same sequence, the Tm in data set [2] stood at 43.7 °C.
On the same counts, the results for GTCGACCGAAAGGTGAC (((.(((....)))))) are -22.4 kcal/mol and 51.8 °C.
For GCGTATTCGAAAGAACGC (((..(((....)))))), the folding enthalpy in data set [1] is -24.4 kcal/mol. Besides, in data set [2], the Tm is 42.2 °C.
On the same counts, the results for GGGTCTGGAAACAGGTCC ((..(((....)))..)) are -27.8 kcal/mol and 39.9 °C.
On the same counts, the results for GTAAGACCGAAAGGTTAC (((..(((....)))))) are -13.8 kcal/mol and 30.3 °C.
Regarding GGCATTACGAAAGTAGCC (((..(((....)))))), in data set [1], the folding enthalpy is -21.8 kcal/mol. For the same sequence, in data set [2], the Tm worked out at 43.1 °C.
On the same counts, the results for GTGATCGAAAGATGCCAC ((((((....)))..))) are -11.5 kcal/mol and 24.4 °C.
On the same counts, the results for GGTCACGAAAGTGCGACC ((((((....)))..))) are -17.7 kcal/mol and 40.8 °C.
GCCGCGCGAAAGCGACGC ((..(((....)))..)): the folding enthalpy in data set [1] was -11.9 kcal/mol. In data set [2], the Tm is 55.1 °C.
On the same counts, the results for GCTCGCGAAAGCGTCAGC ((((((....)))..))) are -12.3 kcal/mol and 41.4 °C.
With GGAGAGGGAAACCTCTTC (.(((((....))))).), in data set [1], the folding enthalpy is -21.5 kcal/mol. Besides, in data set [2], the Tm is 45.8 °C.
As for GTACCCGAAAGGGTTAC ((((((....))).))), the folding enthalpy in data set [1] is -13.4 kcal/mol. Moreover, in data set [2], the Tm is 46.4 °C.
